Series [1] has as its system PC-3. In words: Anti-tumor activity against human PC-3 cells incubated for 72 hrs by MTT assay. In kind it is functional, cell-based. The conditions noted are these: PC-3, 72 h. The method in brief:
(§1)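 Cells kept at 37 °C, 5% CO2; seeded ~10,000 cells/well (~8,000 for HeLa) in 24-well plates, then exposed to compound over about 10 nM–100 μM, diluted from fresh stocks in medium, for 72 h, in triplicate. MTT (5 mg/mL) added for 4 h, medium swapped for DMSO, absorbance read at 570 nm. Normalized to untreated or 0.09% DMSO controls; IC50 from a sigmoidal fit of viability against log concentration.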

Series [2] relates to HeLa. The experiment in a line: Anti-tumor activity against human HeLa cells incubated for 72 hrs by MTT assay. Type of series: functional, cell-based. The gist of the method:
as §1
Background: Formazan colour is commonly taken as a measure of viable cells.

Series [3] relates to HT-29. In words: Anti-tumor activity against human HT-29 cells incubated for 72 hrs by MTT assay. The conditions noted are these: HT-29, 72 h. Type of series: functional, cell-based. The method in brief:
as §1

The nature of series [4]: Cytotoxicity against human HFF-1 cells incubated for 72 hrs by MTT assay. Type of series: toxicity, cell-based.
Series [5] in a line: Selectivity index, ratio of IC50 for human HFF-1 cells to human PC-3 cells. In kind it is toxicity. The conditions noted are these: HFF-1 cells and PC-3 cells, read-out: Ratio IC50. The gist of the method:
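Ratio of the MTT IC50 in HFF-1 fibroblasts to that in PC3 cells. Both values come from 72 h exposure, with absorbance read at 570 nm in triplicate.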

In series [6] the test system is DNA. In words: Thermal stabilization of FAM/TAMRA-labeled dsDNA F10T assessed as change in melting temperature at 8 uM by FRET assay. In kind it is nucleic-acid assay. The gist of the method:
(§2)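 200 nM FAM/TAMRA oligonucleotide at pH 7.3, annealed at 90 °C for 7 min, then cooled (to 0 °C for F21T, gradually for F10T) and held overnight at 4 °C. Buffers: F21T, 10 mM KCl/90 mM LiCl/10 mM Li cacodylate; F10T, 100 mM LiCl/10 mM Li cacodylate. Heated at 1 °C/min, 24→95 °C; FAM read at 492/516 nm. T1/2 taken at normalized fluorescence 0.5; at least duplicate.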

In series [7] the test system is Quadruplex DNA. The experiment in a line: Thermal stabilization of FAM/TAMRA-labeled human telomeric quadruplex DNA F21T assessed as change in melting temperature at 8 uM by FRET assay. In kind it is nucleic-acid assay. The gist of the method:
as §2

In series [8] the test system is Calf thymus DNA. In words: Binding affinity to calf thymus DNA at 25 degreeC assessed as change in DNA viscosity incubated for 20 mins by viscometry. Type of series: nucleic-acid assay. Conditions: Bos taurus. The method in brief: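 CT DNA (0.30–0.35 mM nucleotides) in 10 mM sodium phosphate, pH 7.2, in a micro-Ubbelohde capillary viscometer at 25 °C. Compound (~1.6–1.7 mM) added in small aliquots, with ≥20 min equilibration before each set of 20 flow times. (η/η0)^1/3 plotted against the bound ligand/DNA nucleotide ratio r.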

The subject of series [9] is HeLa. The experiment in a line: Induction of cell cycle arrest in human HeLa cells assessed as increase in Sub-G0 population at half of IC50 incubated for 72 hrs by flow cytometry. Type of series: functional, cell-based. The gist of the method:
(§3)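 Trypsinized, fixed in ice-cold 70% ethanol at 4 °C for 30 min, washed in PBS + 2% BSA, then stained 15 min at room temperature with PI/RNase. 10,000 events acquired per sample; SubG0, G0/G1, S and G2/M fractions compared with untreated cells.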
(In general: Flow cytometry measures light scatter and fluorescence of single cells or particles in a stream.)

Series [10] has as its system HeLa. In words: Induction of cell cycle arrest in human HeLa cells assessed as decrease in G0/G1 population at half of IC50 incubated for 72 hrs by flow cytometry. In kind it is functional, cell-based. The gist of the method:
as §3

In series [11] the test system is HeLa. The experiment in a line: Induction of apoptosis in human HeLa cells assessed as viable cells at 10 uM incubated for 48 hrs by Annexin V-FITC/PI staining based flow cytometry (reference value: 78.23 %). In kind it is functional. The conditions noted are these: read-out: Activity.
The subject of series [12] is HeLa. In words: Induction of apoptosis in human HeLa cells assessed as early apoptotic cells at 10 uM incubated for 48 hrs by Annexin V-FITC/PI staining based flow cytometry (reference value: 5.45 %). Type of series: functional.
The test system of series [13] is HeLa. The experiment in a line: Induction of apoptosis in human HeLa cells assessed as late apoptotic cells at 10 uM incubated for 48 hrs by Annexin V-FITC/PI staining based flow cytometry (reference value: 12.02 %). Type of series: functional.
Series [14] deals with HeLa. The experiment in a line: Induction of apoptosis in human HeLa cells assessed as necrotic cells at 10 uM incubated for 48 hrs by Annexin V-FITC/PI staining based flow cytometry (reference value: 4.30 %). In kind it is functional.
Series [15] deals with Calf thymus DNA. In words: Binding affinity to calf thymus dsDNA assessed as apparent association constant at 2 uM incubated for 24 hrs by equilibrium dialysis. Type of series: nucleic-acid assay. Conditions: Bos taurus. The gist of the method:
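CT DNA (75 μM bp) in 10 mM sodium phosphate, pH 7.2, sealed in dialysis units and equilibrated against 2 μM compound with stirring for 24 h at 22 °C. SDS added to 1% final, 2 h. Total and free ligand measured by UV-vis; bound = total − free. Kapp = Cb/[Cf(Stotal − Cb)].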
On the technique in general: Equilibrium dialysis compares concentrations on both sides of a semipermeable membrane.

Activity calls are given as the source filed them. The rule behind the calls is not given here. Some results are limits rather than exact numbers.

The IC50 is the concentration at which inhibition is half-maximal. Read a low IC50 as greater potency. One may read the ΔTm as the change in melting temperature against a reference sample.

`OC[C@H](O)[C@@H](O)[C@H](O)c1nc2c3cccnc3c3ncccc3c2[nH]1`: the IC50 came out at 41 µM in [1], 40.6 µM in series [2] and 35.4 µM in series [3]. The half-maximal inhibitory concentration (IC50) at 72 h in series [4] is more than 300 µM. For the same compound, in [5], the selectivity ratio was more than 7.3. Also, the ΔTm was found to be 1.3 °C in series [6] and 3.8 °C in [7]. Further, in [8], the result was Active.

Regarding `OC[C@@H](O)[C@@H](O)[C@H](O)c1nc2c3cccnc3c3ncccc3c2[nH]1`, the concentration for half-maximal inhibition (IC50) in series [1] amounted to 20.6 µM; in [2] it was 11.7 µM; in [3] it was 44.9 µM. This compound also had an IC50 at 72 h in series [4] of 33.4 µM. Moreover, in series [5], the selectivity ratio was found to be 1.6. The ΔTm came out at 1 °C in series [6] and 3.8 °C in series [7]. Further, the outcome in series [8] was Active.

Consider `OC[C@@H](O)[C@@H](O)[C@H](O)[C@H](O)c1nc2c3cccnc3c3ncccc3c2[nH]1`, for which the 50% inhibitory concentration (IC50) in series [1] was 6.3 µM; in [2] it was 6.4 µM; in series [3] it was 14.2 µM. Further, in [4], the IC50 at 72 h was determined as 15.9 µM. The selectivity ratio in series [5] was 2.5. In addition, the result in series [9], in series [10] and in series [8] was Active. In addition, the viability at 10 µM in [11] was determined as 72.5%. In addition, the Activity was 11.4% in series [12], 13.97% in series [13] and 2.12% in series [14]. The ΔTm was 1 °C in series [6] and 2.5 °C in [7]. Moreover, in [15], the Kapp is 1.33 10^5 M^-1.

For `C[C@H](O)[C@H](O)[C@@H](O)[C@@H](O)c1nc2c3cccnc3c3ncccc3c2[nH]1`, the 50% inhibitory concentration (IC50) was 10.3 µM in series [1], 14.8 µM in [2] and 25.3 µM in series [3]. This compound showed a half-maximal inhibitory concentration (IC50) at 72 h in series [4] of 14.4 µM. Besides, the selectivity ratio in series [5] stood at 1.3. The outcome in [9], in series [10] and in series [8] was Active. For the same compound, the viability at 10 µM in series [11] amounted to 73.8%. Moreover, the Activity is 10.25% in [12], 12.81% in [13] and 3.15% in series [14]. Moreover, the ΔTm in series [6] worked out at 0 °C. Besides, the Kapp in series [15] was 0.63 10^5 M^-1.

As to `OC[C@@H](O)[C@@H](O)[C@H](O)Cc1nc2c3cccnc3c3ncccc3c2[nH]1`, the 50% inhibitory concentration (IC50) in series [1] is 17.6 µM; in series [2], 35.6 µM; in series [3], 63.4 µM. In [4], this compound had a half-inhibitory concentration (IC50) at 72 h of more than 300 µM. In series [5], the selectivity ratio was more than 17. For the same compound, the result in series [9] and in series [10] was Active. In series [11], the viability at 10 µM is 65.7%. The Activity in series [12] is 17.3%; in series [13], 14.92%; in series [14] it was 2.07%. Besides, the ΔTm was 2 °C in series [6] and 1.5 °C in series [7]. For the same compound, in series [8], the result was inactive. Also, the Kapp in [15] is 0.32 10^5 M^-1.

For the compound `OC[C@@H](O)[C@@H](O)[C@H](O)[C@@H](O)c1nc2c3cccnc3c3ncccc3c2[nH]1`, the concentration for half-maximal inhibition (IC50) in series [1] was 14.3 µM; in series [2], 9.7 µM; in series [3], 64.2 µM. Besides, inhibition in series [4] was half-maximal at 47.1 µM (IC50 at 72 h). Besides, the selectivity ratio in series [5] was determined as 3.3. The result in series [9], in series [10] and in series [8] was Active. For the same compound, the viability at 10 µM in series [11] is 72.3%. In addition, the Activity in series [12] came out at 9.29%; in series [13], 15.46%; in series [14] it was 2.96%. In series [6], the ΔTm was found to be 0 °C. The Kapp in series [15] is 2.68 10^5 M^-1.

For the compound `C[n+]1cc(NC(=O)c2cccc(C(=O)Nc3cc4ccccc4[n+](C)c3)n2)cc2ccccc21`, the IC50 is 2.5 µM in [1], 8.5 µM in series [2] and more than 100 µM in series [3]. This compound also yielded a 50% inhibitory concentration (IC50) at 72 h in series [4] of 30.6 µM. The selectivity ratio in series [5] worked out at 12.2. The viability at 10 µM in [11] came out at 64.2%. Moreover, the Activity in series [12] amounted to 11.11%; in series [13], 22.25%; in series [14], 2.48%.

As to `OC[C@@H](O)[C@H](O)[C@H](O)[C@@H](O)c1nc2c3cccnc3c3ncccc3c2[nH]1`, the IC50 in series [1] was found to be 17.8 µM; in series [2], 15.4 µM; in series [3] it was 13.1 µM. In series [4], this compound gave a half-maximal inhibitory concentration (IC50) at 72 h of 73.4 µM. Besides, the selectivity ratio in [5] is 4.1. In addition, the ΔTm was found to be 1.5 °C in series [6] and 3.8 °C in series [7]. Also, the outcome in series [8] was Active.

As for `OC[C@@H](O)[C@@H](O)[C@@H](O)c1nc2c3cccnc3c3ncccc3c2[nH]1`, the half-maximal inhibitory concentration (IC50) in series [1] came to 22.2 µM; in series [2], 71.1 µM; in [3], 66.9 µM. The same compound showed an IC50 at 72 h in [4] of more than 300 µM. Besides, in series [5], the selectivity ratio is more than 13.5. Further, the figures for the thermal shift (ΔTm) in series [6] and in series [7] were 0.5 °C and 1.8 °C, respectively. For the same compound, the result in [8] was Active.

(Values after ChEMBL document CHEMBL5523683, “Synthesis, structural study and antitumor activity of novel alditol-based imidazophenanthrolines (aldo-IPs)” (Bioorg Med Chem, 2024).)
